According to ChEMBL document CHEMBL1145795, “Design, synthesis, and evaluation of analogues of 3,3,3-trifluoro-2-hydroxy-2-phenyl-propionamide as orally available general anesthetics” (J Med Chem, 2003):
The source made the active and inactive calls. No cut-off for these calls is given here.

What was measured:
Rattus norvegicus [1] = assay: Compound was tested for minimum alveolar concentration in rat at dose 60 mg/kg administered intraperitoneally; type: functional; conditions: route intraperitoneal
How it was run: (§1)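 Rats were isoflurane-induced, intubated and ventilated, with femoral arterial and venous lines and normothermia. Baseline MAC was taken by tail clamp for 1 min, stepping isoflurane by 0.1% with 12–15 min equilibration. MAC was the midpoint between movement and no movement. The compound (60 mg/kg) was sonicated in 3 mL peanut oil and given ip. MAC was redetermined at 30 min and 1 h. Blood pressure was recorded; values are given as mean ± SEM.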

Rattus norvegicus [2] = assay: Compound was tested for blood pressure in rat at dose 60 mg/kg administered intraperitoneally; type: functional; conditions: route intraperitoneal; how it was run: as §1
[3] = molecular target: T1, Sodium channel protein type 4 subunit alpha (Homo sapiens, UniProt P35499); assay: Inhibition of sodium channels through phasic blockade; type: functional
[4] = molecular target: T1, Sodium channel protein type 4 subunit alpha; assay: Inhibition of sodium channels through tonic blockade; type: functional
Mus musculus [5] = assay: Compound was tested for anticonvulsant activity against subcutaneous metrazole at dose 30 mg/kg in time 4 hr in mice administered subcutaneously; type: functional
How it was run: (§2)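 Run by the NINDS ADD program in mice, challenged with maximal electroshock or subcutaneous metrazol at 0.5 h and 4 h after dosing. Protection is scored per animal (e.g. […], 5 for scMet at 100 mg/kg).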

Mus musculus [6] = assay: Compound was tested for anticonvulsant activity using rotarod method at dose 300 mg/kg in time 0.5 hr in mice administered subcutaneously; type: functional; conditions: route subcutaneous
How it was run: (§3)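 NINDS ADD rotarod neurotoxicity screen in mice at 0.5 h and 4 h post-dose. The score is inability to grasp the rotating rod; loss of righting reflex after falling was also noted.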

Mus musculus [7] = assay: Compound was tested for anticonvulsant activity using rotarod method at dose 300 mg/kg in time 4 hr in mice administered subcutaneously; type: functional; conditions: route subcutaneous; how it was run: as §3
Mus musculus [8] = assay: Compound was tested for anticonvulsant activity against subcutaneous metrazole at dose 30 mg/kg in time 0.5 hr in mice administered subcutaneously; type: functional; how it was run: as §2
Mus musculus [9] = assay: Compound was tested for anticonvulsant activity against subcutaneous metrazole at dose 100 mg/kg in time 4 hr in mice administered subcutaneously; type: functional; how it was run: as §2
Rattus norvegicus [10] = assay: Compound was tested for isoflurane minimum alveolar concentration in rat at dose 60 mg/kg administered intraperitoneally; type: functional; conditions: route intraperitoneal; how it was run: as §1
Mus musculus [11] = assay: Compound was tested for anticonvulsant activity against subcutaneous metrazole at dose 100 mg/kg in time 0.5 hr in mice administered subcutaneously; type: functional; how it was run: as §2
Mus musculus [12] = assay: Compound was tested for anticonvulsant activity against subcutaneous metrazole at dose 300 mg/kg in time 4 hr in mice administered subcutaneously; type: functional; how it was run: as §2
Mus musculus [13] = assay: Compound was tested for anticonvulsant activity against maximal electroshock at dose 30 mg/kg in time 4 hr in mice administered subcutaneously; type: functional; conditions: route subcutaneous; how it was run: as §2
HEK293 [14] = assay: Effect on HEK293 cells co-expressing voltage-gated Na+ channel rNav 1.3 and beta-3 at 10 uM; NE=No effect; type: functional, cell-based
How it was run: (§4)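 rNaV1.3 coexpressed with β3 in HEK293 cells (and Xenopus oocytes), exposed to 10 µM or 100 µM and assessed for Na+ channel block.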

Mus musculus [15] = assay: Compound was tested for anticonvulsant activity against maximal electroshock at dose 30 mg/kg in time 0.5 hr in mice administered subcutaneously; type: functional; conditions: route subcutaneous; how it was run: as §2
Rattus norvegicus [16] = species on record: Rattus norvegicus; assay: Compound was tested for anticonvulsant activity against maximal electroshock in rat; type: functional
How it was run: (§5)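 NINDS ADD Phase II quantification with oral dosing. […] Therapeutic index is rotarod TD50 divided by the MES or scMET ED50.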

Rattus norvegicus [17] = assay: Compound was tested for anticonvulsant activity by measuring the therapeutic index by subcutaneous metrazole in rat; type: functional; how it was run: as §5
Mus musculus [18] = assay: Compound was tested for anticonvulsant activity against maximal electroshock at dose 300 mg/kg in time 0.5 hr in mice administered subcutaneously; type: functional; conditions: route subcutaneous; how it was run: as §2
Mus musculus [19] = assay: Compound was tested for anticonvulsant activity using rotarod method at dose 100 mg/kg in time 0.5 hr in mice administered subcutaneously; type: functional; conditions: route subcutaneous; how it was run: as §3
Mus musculus [20] = assay: Compound was tested for anticonvulsant activity against maximal electroshock at dose 100 mg/kg in time 4 hr in mice administered subcutaneously; type: functional; conditions: route subcutaneous; how it was run: as §2
HEK293 [21] = assay: Inhibition of rat TASK-1 and TASK-3-leak K+ channels expressed in HEK293 cells at 100 uM; NE denotes no effects; type: functional, cell-based
[22] = molecular target: Protein kinase C (PKC) (Homo sapiens) (UniProt O94806+P41743+P17252+P05129+Q05655+P05771+Q05513+Q02156+P24723+Q15139+Q04759); assay: Inhibition of protein kinase C at 100 uM; NE=no effect; type: protein assay
Rattus norvegicus [23] = species on record: Rattus norvegicus; assay: Compound was tested for anticonvulsant activity using rotarod method in rat; type: functional; how it was run: as §5
Mus musculus [24] = assay: Compound was tested for anticonvulsant activity against maximal electroshock at dose 100 mg/kg in time 0.5 hr in mice administered subcutaneously; type: functional; conditions: route subcutaneous; how it was run: as §2
Mus musculus [25] = assay: Compound was tested for anticonvulsant activity using rotarod method at dose 100 mg/kg in time 4 hr in mice administered subcutaneously; type: functional; conditions: route subcutaneous; how it was run: as §3
Mus musculus [26] = assay: Compound was tested for anticonvulsant activity against maximal electroshock at dose 300 mg/kg in time 4 hr in mice administered subcutaneously; type: functional; conditions: route subcutaneous; how it was run: as §2
[27] = molecular target: Gamma-aminobutyric acid receptor subunit gamma-1 (Rattus norvegicus) (UniProt P23574); assay: Enhanced 10 uM GABA-A receptor currents in rat hippocampal neurons; NE=no effect; type: functional, tissue-based; conditions: Hippocampus
How it was run: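 Peak current is expressed as percent of the GABA-alone control. Concentration–response was fitted to a four-parameter logistic; values are given as mean ± SEM.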

Mus musculus [28] = assay: Compound was tested for anticonvulsant activity against subcutaneous metrazole at dose 300 mg/kg in time 0.5 hr in mice administered subcutaneously; type: functional; how it was run: as §2
HEK293 [29] = assay: Effect on HEK293 cells co-expressing voltage-gated Na+ channel rNav 1.3 and beta-3 at 100 uM; NE=No effect; type: functional, cell-based; how it was run: as §4
Rattus norvegicus [30] = assay: Compound was tested for anticonvulsant activity against subcutaneous metrazole in rat; type: functional; conditions: sc; how it was run: as §5
Rattus norvegicus [31] = species on record: Rattus norvegicus; assay: Compound was tested for anticonvulsant activity by measuring the therapeutic index by maximal electroshock in rat; type: functional; how it was run: as §5

T1 sequence (P35499 whole entry): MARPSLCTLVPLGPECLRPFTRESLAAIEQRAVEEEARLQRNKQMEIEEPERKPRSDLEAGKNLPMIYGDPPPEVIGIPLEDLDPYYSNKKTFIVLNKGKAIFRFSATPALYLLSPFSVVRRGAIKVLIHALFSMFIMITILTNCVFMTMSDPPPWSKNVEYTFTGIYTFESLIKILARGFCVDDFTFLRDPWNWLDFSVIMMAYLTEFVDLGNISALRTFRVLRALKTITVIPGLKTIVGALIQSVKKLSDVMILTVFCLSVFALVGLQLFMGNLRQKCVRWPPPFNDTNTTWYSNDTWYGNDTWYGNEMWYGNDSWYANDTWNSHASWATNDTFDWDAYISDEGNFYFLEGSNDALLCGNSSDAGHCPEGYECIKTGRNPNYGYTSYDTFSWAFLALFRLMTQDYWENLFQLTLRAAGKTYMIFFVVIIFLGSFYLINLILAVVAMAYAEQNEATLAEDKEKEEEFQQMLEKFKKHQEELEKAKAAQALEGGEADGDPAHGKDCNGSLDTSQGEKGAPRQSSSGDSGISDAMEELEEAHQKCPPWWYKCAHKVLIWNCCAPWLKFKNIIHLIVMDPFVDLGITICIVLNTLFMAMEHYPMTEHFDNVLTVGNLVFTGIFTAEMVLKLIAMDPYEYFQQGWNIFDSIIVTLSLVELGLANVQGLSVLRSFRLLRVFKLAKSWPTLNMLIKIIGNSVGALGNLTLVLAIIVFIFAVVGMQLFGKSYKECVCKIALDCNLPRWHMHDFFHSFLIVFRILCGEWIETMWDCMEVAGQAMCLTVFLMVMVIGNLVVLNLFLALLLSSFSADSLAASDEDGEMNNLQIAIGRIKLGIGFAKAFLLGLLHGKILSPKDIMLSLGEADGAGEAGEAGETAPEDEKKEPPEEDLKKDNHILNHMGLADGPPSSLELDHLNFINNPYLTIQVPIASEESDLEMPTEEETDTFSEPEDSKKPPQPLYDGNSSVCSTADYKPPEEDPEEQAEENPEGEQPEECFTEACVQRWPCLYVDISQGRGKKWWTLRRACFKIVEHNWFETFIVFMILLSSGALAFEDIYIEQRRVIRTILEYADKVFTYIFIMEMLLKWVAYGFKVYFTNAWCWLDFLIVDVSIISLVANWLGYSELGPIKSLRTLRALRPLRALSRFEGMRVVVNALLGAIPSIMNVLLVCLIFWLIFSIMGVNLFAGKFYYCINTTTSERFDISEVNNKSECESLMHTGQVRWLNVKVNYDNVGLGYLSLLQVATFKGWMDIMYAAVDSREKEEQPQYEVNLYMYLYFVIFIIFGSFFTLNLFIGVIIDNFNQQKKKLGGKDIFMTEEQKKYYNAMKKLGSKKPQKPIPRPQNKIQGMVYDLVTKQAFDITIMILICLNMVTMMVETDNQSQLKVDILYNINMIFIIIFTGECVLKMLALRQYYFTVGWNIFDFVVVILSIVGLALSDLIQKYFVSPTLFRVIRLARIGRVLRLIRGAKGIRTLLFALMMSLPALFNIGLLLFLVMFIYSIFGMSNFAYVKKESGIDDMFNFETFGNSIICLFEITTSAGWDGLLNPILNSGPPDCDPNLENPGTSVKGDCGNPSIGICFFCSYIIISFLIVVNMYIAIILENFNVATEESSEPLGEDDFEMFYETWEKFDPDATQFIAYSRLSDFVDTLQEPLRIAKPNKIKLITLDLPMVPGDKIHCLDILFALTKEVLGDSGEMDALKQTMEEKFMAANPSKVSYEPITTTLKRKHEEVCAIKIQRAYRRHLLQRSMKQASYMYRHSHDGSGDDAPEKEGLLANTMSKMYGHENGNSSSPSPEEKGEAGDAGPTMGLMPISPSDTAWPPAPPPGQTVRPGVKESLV
Gamma-aminobutyric acid receptor subunit gamma-1 (Rattus norvegicus), sequence (P23574 whole entry): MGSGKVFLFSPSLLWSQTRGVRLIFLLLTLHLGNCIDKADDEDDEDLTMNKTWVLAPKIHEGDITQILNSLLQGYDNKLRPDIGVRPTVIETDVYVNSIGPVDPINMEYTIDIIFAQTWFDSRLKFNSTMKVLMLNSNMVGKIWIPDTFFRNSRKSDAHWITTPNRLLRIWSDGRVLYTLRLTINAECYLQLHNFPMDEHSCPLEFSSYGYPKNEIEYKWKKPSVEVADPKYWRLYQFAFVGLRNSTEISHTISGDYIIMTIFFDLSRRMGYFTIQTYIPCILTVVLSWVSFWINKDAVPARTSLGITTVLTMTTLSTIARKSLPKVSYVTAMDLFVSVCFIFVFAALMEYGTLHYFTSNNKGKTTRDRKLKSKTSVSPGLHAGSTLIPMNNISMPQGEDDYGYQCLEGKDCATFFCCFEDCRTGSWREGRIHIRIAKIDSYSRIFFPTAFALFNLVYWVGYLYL

Molecule CC(O)(C(N)=O)c1ccccc1 (stereo not given) [ATROLACTAMIDE] has an MAC reduction (Rattus norvegicus [1]) of 0% and a Mean blood pressure (Rattus norvegicus [2]) of 127 mmHg.
Work on NC(=O)C(O)(c1ccccc1)C(F)(F)Cl (stereo not given) yielded an MAC reduction (Rattus norvegicus [1]) of -43% and a Mean blood pressure (Rattus norvegicus [2]) of 81 mmHg.
For NC(=O)C(O)(CC(F)(F)F)c1ccccc1 (stereo not given), the MAC reduction (Rattus norvegicus [1]) was -11% and the Mean blood pressure (Rattus norvegicus [2]) was 107 mmHg.
O=C1Nc2ccccc2C1(O)C(F)(F)F (stereo not given) showed an MAC reduction (Rattus norvegicus [1]) of -4.3% and a Mean blood pressure (Rattus norvegicus [2]) of 113 mmHg.
In the case of NC(=O)C(O)(Cc1ccccc1)C(F)(F)F (stereo not given), the MAC reduction (Rattus norvegicus [1]) is reported as 0% and the Mean blood pressure (Rattus norvegicus [2]) is reported as 111 mmHg.
CNC1(c2ccccc2Cl)CCCCC1=O (stereo not given) [KETAMINE] gave an IC50 [3] of 2.3 mM and an IC50 [4] of 800 µM.
Molecule O=C(O)C(O)(c1ccccc1)C(F)(F)F (stereo not given) has an MAC reduction (Rattus norvegicus [1]) of -9.1% and a Mean blood pressure (Rattus norvegicus [2]) of 116 mmHg.
For NCC(O)(c1ccccc1)C(F)(F)F (stereo not given), the MAC reduction (Rattus norvegicus [1]) was -6.5% and the Mean blood pressure (Rattus norvegicus [2]) was 116 mmHg.
Molecule NC(=O)C(O)(c1ccccc1)C(F)(F)F (stereo not given) has a Protection (Mus musculus [5]) of 0, a Protection (Mus musculus [6]) of 4 and a Protection (Mus musculus [7]) of 2. For the same molecule, the MAC reduction (Rattus norvegicus [1]) was -34%, the Mean blood pressure (Rattus norvegicus [2]) was 119 mmHg and the Protection (Mus musculus [8]) was 0. It also gave a Protection (Mus musculus [9]) of 0, a Volume reduction (Rattus norvegicus [10]) of 34% and a Protection (Mus musculus [11]) of 5. The Protection (Mus musculus [12]) was 1, the Protection (Mus musculus [13]) was 0 and the Activity (HEK293 [14]) was “inactive”. For the same molecule, the Activity (HEK293 [14]; Xenopus sp.) was “inactive”, the Protection (Mus musculus [15]) was 0 and the ED50 (Rattus norvegicus [16]) was 9.9 mg/kg. It also gave a T.I. (Rattus norvegicus [17]) of 2.6, a Protection (Mus musculus [18]) of 1 and a Protection (Mus musculus [19]) of 4. The Protection (Mus musculus [20]) was 3, the Activity (HEK293 [21]) was “inactive” and the Activity [22] was “inactive”. For the same molecule, the ED50 (Rattus norvegicus [23]) was 100 mg/kg, the Protection (Mus musculus [24]) was 3 and the Protection (Mus musculus [25]) was 2. For the same molecule, the Protection (Mus musculus [26]) was 1, the Activity [27] was “inactive” and the Protection (Mus musculus [28]) was 1. The Activity (HEK293 [29]) was “inactive”, the Activity (HEK293 [29]; Xenopus sp.) was “inactive” and the ED50 (Rattus norvegicus [30]) was 39 mg/kg. It also gave a T.I. (Rattus norvegicus [31]) of 10.
Work on CN1C(=O)C(O)(C(F)(F)F)c2ccccc21 (stereo not given) yielded an MAC reduction (Rattus norvegicus [1]) of -4.4% and a Mean blood pressure (Rattus norvegicus [2]) of 112 mmHg.
For O=C1NC(=O)C(c2ccccc2)(c2ccccc2)N1 [PHENYTOIN], the ED50 (Rattus norvegicus [16]) was 9.5 mg/kg, the ED50 (Rattus norvegicus [23]) was 66 mg/kg and the ED50 (Rattus norvegicus [30]) was over 300 mg/kg. The T.I. (Rattus norvegicus [31]) was 6.9.
NC(=O)C(OCc1ccccc1)(c1ccccc1)C(F)(F)F (stereo not given) was tested, and the MAC reduction (Rattus norvegicus [1]) was -4.4% and the Mean blood pressure (Rattus norvegicus [2]) was 121 mmHg.
